ChEMBL document CHEMBL2169854, “New insight into the central benzodiazepine receptor-ligand interactions: design, synthesis, biological evaluation, and molecular modeling of 3-substituted 6-phenyl-4H-imidazo[1,5-a][1,4]benzodiazepines and related compounds” (J Med Chem, 2011)
pKi: −log10 of the molar value. Active and inactive are the calls of the source. The rule behind the calls is not given here.

Legend:
[1] = test system: Mus musculus; assay: Antiamnesic activity against scopolamine-induced amnesic effect in mouse assessed as increase in retention latency period at 3 mg/kg, po by passive avoidance test; format: functional, organism-based; design: dose 3 mg/kg
Procedure, shortened: (§1)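 In a mouse passive-avoidance test, oral doses in 1% CMC were tested against amnesia induced by 1.5 mg/kg scopolamine ip. Retention latency was scored and compared with controls by ANOVA.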

[2] = test system: Oocyte; assay: Antagonist at human recombinant GABA-A alpha5beta2gamma2L receptor expressed in Xenopus laevis oocytes assessed as blockade of diazepam-induced potentiation of GABA-induced chloride current at 10 uM incubated 60 seconds before addition of GABA measured after 30 seconds at holding potential -70 mV by two-microelectrode voltage clamp technique; format: functional, cell-based
Procedure, shortened: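 Oocytes expressing human α1β2γ2L, α2β1γ2L or α5β2γ2L receptors were clamped at −70 mV. Compound at 10 μM was tested against the enhancement of the GABA EC10 response by 1.0 μM diazepam, with 60 s preapplication and 30 s coapplication. The response was expressed as percent potentiation, from 2–3 oocytes.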

[3] = molecular target: T1, GABA-A receptor; alpha-5/beta-3/gamma-2 (Homo sapiens, UniProt P18507+P28472+P31644); assay: Displacement of [3H]flumazenil from human recombinant GABA-A alpha5beta3gamma2L receptor in HEK293 cells; format: cell-based
T1 sequence (P18507 whole entry): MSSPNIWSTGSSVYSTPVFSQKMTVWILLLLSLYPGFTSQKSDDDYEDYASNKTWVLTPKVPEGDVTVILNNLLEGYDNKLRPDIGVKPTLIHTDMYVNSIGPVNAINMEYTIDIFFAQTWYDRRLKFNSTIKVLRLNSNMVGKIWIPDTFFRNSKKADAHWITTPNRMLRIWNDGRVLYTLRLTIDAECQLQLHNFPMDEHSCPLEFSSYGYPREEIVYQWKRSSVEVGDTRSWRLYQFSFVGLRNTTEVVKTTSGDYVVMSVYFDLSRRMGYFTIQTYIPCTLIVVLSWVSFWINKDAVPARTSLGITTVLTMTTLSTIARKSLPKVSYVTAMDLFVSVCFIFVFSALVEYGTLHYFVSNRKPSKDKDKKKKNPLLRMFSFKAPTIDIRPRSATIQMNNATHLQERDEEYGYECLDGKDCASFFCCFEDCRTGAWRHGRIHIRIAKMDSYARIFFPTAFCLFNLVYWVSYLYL
T1 sequence (P28472 whole entry): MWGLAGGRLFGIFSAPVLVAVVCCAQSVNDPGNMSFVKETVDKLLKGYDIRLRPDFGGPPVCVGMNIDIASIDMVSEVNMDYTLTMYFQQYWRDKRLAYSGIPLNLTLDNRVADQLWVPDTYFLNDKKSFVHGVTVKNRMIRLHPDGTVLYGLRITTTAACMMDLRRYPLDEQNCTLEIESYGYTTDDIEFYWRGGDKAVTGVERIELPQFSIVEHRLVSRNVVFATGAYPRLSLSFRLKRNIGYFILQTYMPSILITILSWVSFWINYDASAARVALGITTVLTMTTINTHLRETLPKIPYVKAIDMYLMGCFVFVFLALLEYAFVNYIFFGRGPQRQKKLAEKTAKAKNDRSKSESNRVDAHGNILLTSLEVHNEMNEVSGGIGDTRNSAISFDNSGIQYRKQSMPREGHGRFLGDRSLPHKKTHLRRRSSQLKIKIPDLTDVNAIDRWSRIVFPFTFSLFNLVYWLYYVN
T1 sequence (P31644 whole entry): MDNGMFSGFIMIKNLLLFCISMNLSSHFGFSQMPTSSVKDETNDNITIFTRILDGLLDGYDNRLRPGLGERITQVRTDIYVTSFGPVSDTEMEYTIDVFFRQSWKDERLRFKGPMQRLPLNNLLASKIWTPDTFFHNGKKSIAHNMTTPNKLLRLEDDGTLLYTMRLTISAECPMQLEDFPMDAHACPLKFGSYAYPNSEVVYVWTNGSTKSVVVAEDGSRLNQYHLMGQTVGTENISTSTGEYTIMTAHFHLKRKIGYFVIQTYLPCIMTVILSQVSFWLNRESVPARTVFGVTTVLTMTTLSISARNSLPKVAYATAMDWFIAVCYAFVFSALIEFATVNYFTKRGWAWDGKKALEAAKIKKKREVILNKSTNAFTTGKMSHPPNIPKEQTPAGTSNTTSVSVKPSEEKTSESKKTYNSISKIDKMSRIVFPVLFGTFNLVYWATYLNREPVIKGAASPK
Procedure, shortened: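 Membranes came from stably transfected HEK293 lines expressing α2β2γ2 or α5β3γ2, grown in MEM/EBSS with 10% FCS at 37 C, and were resuspended in 10 mM potassium phosphate pH 7.4 with 100 mM KCl. […] At least six concentrations were tested, DMSO ≤1%. Ki was obtained by Cheng–Prusoff from n = 3 experiments run in triplicate.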

[4] = test system: Mus musculus; assay: Anxiolytic effect in mouse assessed as increase in time spent in light compartment at 10 mg/kg, po by light/dark box test; format: functional, organism-based; design: dose 10 mg/kg
Procedure, shortened: (§2)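 Male mice were used. Compound was given orally as a suspension in 1% CMC; diazepam was given ip in saline; volume 10 mL/kg. Each mouse was placed in the lit side of a two-compartment light/dark box and observed for 5 min, scoring time in the light and transfers. Groups were compared by ANOVA with Fisher PLSD.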

[5] = test system: Mus musculus; assay: […] activity in mouse assessed as effect on spontaneous motility measuring number of movements on plane board at 10 mg/kg, po after 5 mins by hole-board test relative to CMC-treated control; format: functional, organism-based; design: dose 10 mg/kg
Procedure, shortened: (§3)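 Mice dosed orally in 1% CMC were placed singly on a 16-hole board for 5 min. Photocells counted plane movements (spontaneous motility) and hole explorations. Groups of 12–15 mice were compared with CMC controls.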

[6] = organism: Rattus norvegicus; assay: Agonist activity at central benzodiazepine receptor in Sprague-Dawley rat cerebrocortical synaptoneurosomes assessed as increase in GABA-induced [36]chloride ion flow after 10 seconds by beta liquid scintillation counting; format: functional
Procedure, shortened: (§4)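 Cerebral cortex from male Sprague-Dawley rats was homogenised and filtered, and synaptoneurosomes were washed in HEPES pH 7 buffer (145 mM NaCl, 5 mM KCl, 5 mM MgCl2, 1 mM CaCl2, 10 mM glucose). Aliquots of 1.5–2 mg protein were preincubated 10 min at 30 C. Drug was added with 0.2 μCi 36Cl−, uptake was stopped at 10 s, and filter-bound radioactivity was counted by scintillation.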

[7] = test system: Mus musculus; assay: Antiamnesic activity against scopolamine-induced amnesic effect in mouse at 10 mg/kg, po by passive avoidance test; format: functional, organism-based; design: dose 10 mg/kg; procedure, shortened: as §1
[8] = test system: Mus musculus; assay: Myorelaxant activity in mouse assessed as motor coordination measuring number of falls at 10 mg/kg, po measured for 30 seconds after 45 mins of compound administration by rotarod test; format: functional, organism-based; design: dose 10 mg/kg
Procedure, shortened: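 In mice, falls from the rotating rod were counted for 30 s after dosing. Compound was given orally in 1% CMC and diazepam ip in saline. Results were compared against saline/CMC controls by ANOVA.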

[9] = test system: Mus musculus; assay: […] activity in mouse assessed as effect on explorative activity measuring number of inspections at 10 mg/kg, po after 5 mins by hole-board test relative to CMC-treated control; format: functional, organism-based; design: dose 10 mg/kg; procedure, shortened: as §3
[10] = test system: Mus musculus; assay: Anxiolytic effect in mouse assessed as increase in time spent in light compartment at 1 mg/kg, po by light/dark box test; format: functional, organism-based; design: dose 1 mg/kg; procedure, shortened: as §2
[11] = organism: Rattus norvegicus; assay: Partial agonist activity at central benzodiazepine receptor in Sprague-Dawley rat cerebrocortical synaptoneurosomes assessed as increase in GABA-induced [36]chloride ion flow after 10 seconds by beta liquid scintillation counting; format: functional; procedure, shortened: as §4

SMILES	Activity [1]	Activity [2]	pKi [3]	Activity [4]	Activity [5]	Activity [6]	Activity [7]	Activity [8]	Activity [9]	Activity [10]	Activity [11]
CCOC(=O)c1ncn2c1CN=C(c1ccc(F)cc1)c1cc(F)ccc1-2	Active	Active	6.11	Active	inactive	Active	Active	inactive	inactive	Active	
CCOC(=O)c1ncn2c1CN=C(c1ccc(C)cc1)c1ccccc1-2		Active	6.04								Active
